Test [1] in a line: Binding affinity to oligonucleotide d(CGTACG)2 at [drug]/[DNA] ratio of 1 by NMR spectroscopy. In short, it runs like this: (§1)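 1H NMR titration at 600 MHz. A drug stock (23.4 mM) was added in increasing amounts to oligonucleotide up to R = [2]/[DNA] = 4.0. An inverse titration added DNA to 0.2 mM drug. Conditions were D2O, 10 mM phosphate, 0.1 M NaCl, pH 6.7, 25 °C. Shifts were referenced to external DSS.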

The nature of test [2]: Binding affinity to oligonucleotide d(CGTACG)2 assessed as intercalation by single diffusion coefficient experiment. Put shortly: (§2)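 DOSY at 25 °C on the complex in D2O, 0.1 M NaCl, 10 mM phosphate, pH 6.7, with drug at 5.4 mM. Gradient pulse 1.5 ms, 64 increments. Molecular mass was read from a calibration curve of diffusion standards from glucose up to trypsin (Mr 180–23,500).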

Test [3] can be described thus: Binding affinity to oligonucleotide d(ATGCGCAT)2 by UV-visible spectroscopy. In short, it runs like this: (§3)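 Apparent DNA–drug binding constants measured by UV titration at 25 °C, read at λmax 376 nm. A 5.0 x 10^-? M aqueous drug stock was added in increasing amounts to a 1.0 x 10^-5 M oligonucleotide solution.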
A short description of test [4]: Binding affinity to oligonucleotide d(CGTACG)2 by UV-visible spectroscopy. Put shortly: as §3
Test [5] is described as follows: Binding affinity to oligonucleotide d(CGTACG)2 at [drug]/[DNA] ratio of 4 by NMR DOSY experiment. In short, it runs like this:
as §2

Test [6] can be described thus: Binding affinity to oligonucleotide d(CGTACG)2 at [drug]/[DNA] ratio of 3 by NMR DOSY experiment. Put shortly:
as §2

Test [7] is described as follows: Binding affinity to oligonucleotide d(CGTACG)2 at [drug]/[DNA] ratio of 2 by NOESY experiment. In short, it runs like this: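 Phase-sensitive NOESY (TPPI) run at 25 °C in D2O and 15 °C in H2O/D2O 90:10. Sample was complex at R = 2 in 10 mM phosphate pH 6.7 with 100 mM NaCl. Mixing time 300 ms, 2K x 512 FIDs, 1.5 s recycle delay, 80 scans. Ligand–DNA NOEs were treated as transferred NOEs.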

The nature of test [8]: Binding affinity to oligonucleotide d(CGTACG)2 at [drug]/[DNA] ratio of 4 by NMR spectroscopy. In short, it runs like this:
as §1

Test [9] can be described thus: Binding affinity to oligonucleotide d(CGTACG)2 by single diffusion coefficient experiment. In short, it runs like this:
as §2

Test [10] is described as follows: Binding affinity to oligonucleotide d(CGTATACG)2 by UV-visible spectroscopy. In short, it runs like this:
as §3

The source made the active and inactive calls. No cut-off for these calls is given here.

For `Cc1cc(=O)c2ccc3c(c2o1)C(=O)c1c(OCCN(C)C)cccc1C3=O`, the result in test [1], in [2], in test [5], in test [6], in test [7] and in test [8] was Active. Besides, in test [9], the outcome was Active. The K in test [3] is 6 ×10³ /M; in test [4], 4 ×10³ /M; in test [10] it was 1 ×10³ /M.
